Assay: Safety and tolerability
Type: in vivo, human
Procedure, shortened: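 Patients (enrolled January 2015–February 2016) received oral test compound in four cohorts: 160, 320 or 480 mg QD, or 300 mg BID. Dosing continued until progression, unacceptable AEs or consent withdrawal. AEs were graded by CTCAE v4.0, alongside laboratory tests, vital signs and ECGs. The safety population was all patients receiving ≥1 dose.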

For `CC#CC(=O)N1CC[C@@H](n2c(=O)n(-c3ccc(Oc4ccccc4)cc3)c3c(N)ncnc32)C1` [tirabrutinib], the “All AEs, Any grade” value (160 mg QD N = 3) was 3 (100.0) n (%), the “All AEs, Grade ≥3” value (160 mg QD N = 3) was 1 (33.3) n (%) and the “Anemia, Any grade” value (160 mg QD N = 3) was 0 n (%). The “Anemia, Grade ≥3” value (160 mg QD N = 3) was 0 n (%), the “Arthralgia, Any grade” value (160 mg QD N = 3) was 1 (33.3) n (%) and the “Arthralgia, Grade ≥3” value (160 mg QD N = 3) was 0 n (%). For the same compound, the “Aspartate aminotransferase increased, Any grade” value (160 mg QD N = 3) was 0 n (%), the “Aspartate aminotransferase increased, Grade ≥3” value (160 mg QD N = 3) was 0 n (%) and the “Constipation, Any grade” value (160 mg QD N = 3) was 0 n (%). For the same compound, the “Constipation, Grade ≥3” value (160 mg QD N = 3) was 0 n (%), the “Cystitis, Any grade” value (160 mg QD N = 3) was 0 n (%) and the “Cystitis, Grade ≥3” value (160 mg QD N = 3) was 0 n (%). The “Diarrhea, Any grade” value (160 mg QD N = 3) was 0 n (%), the “Diarrhea, Grade ≥3” value (160 mg QD N = 3) was 0 n (%) and the “Dysgeusia, Any grade” value (160 mg QD N = 3) was 0 n (%). For the same compound, the “Dysgeusia, Grade ≥3” value (160 mg QD N = 3) was 0 n (%), the “Gamma‐glutamyltransferase increased, Any grade” value (160 mg QD N = 3) was 0 n (%) and the “Gamma‐glutamyltransferase increased, Grade ≥3” value (160 mg QD N = 3) was 0 n (%). For the same compound, the “Headache, Any grade” value (160 mg QD N = 3) was 1 (33.3) n (%), the “Headache, Grade ≥3” value (160 mg QD N = 3) was 0 n (%) and the “Hypokalemia, Any grade” value (160 mg QD N = 3) was 0 n (%). For the same compound, the “Hypokalemia, Grade ≥3” value (160 mg QD N = 3) was 0 n (%), the “Hypophosphatemia, Any grade” value (160 mg QD N = 3) was 0 n (%) and the “Hypophosphatemia, Grade ≥3” value (160 mg QD N = 3) was 0 n (%). For the same compound, the “Insomnia, Any grade” value (160 mg QD N = 3) was 0 n (%), the “Insomnia, Grade ≥3” value (160 mg QD N = 3) was 0 n (%) and the “Leukopenia, Any grade” value (160 mg QD N = 3) was 0 n (%). The “Leukopenia, Grade ≥3” value (160 mg QD N = 3) was 0 n (%), the “Lymphopenia, Any grade” value (160 mg QD N = 3) was 0 n (%) and the “Lymphopenia, Grade ≥3” value (160 mg QD N = 3) was 0 n (%). The “Malaise, Any grade” value (160 mg QD N = 3) was 2 (66.7) n (%), the “Malaise, Grade ≥3” value (160 mg QD N = 3) was 0 n (%) and the “Myalgia, Any grade” value (160 mg QD N = 3) was 2 (66.7) n (%). The “Myalgia, Grade ≥3” value (160 mg QD N = 3) was 0 n (%), the “Nasopharyngitis, Any grade” value (160 mg QD N = 3) was 1 (33.3) n (%) and the “Nasopharyngitis, Grade ≥3” value (160 mg QD N = 3) was 0 n (%). The “Nausea, Any grade” value (160 mg QD N = 3) was 0 n (%), the “Nausea, Grade ≥3” value (160 mg QD N = 3) was 0 n (%) and the “Neutropenia, Any grade” value (160 mg QD N = 3) was 1 (33.3) n (%). For the same compound, the “Neutropenia, Grade ≥3” value (160 mg QD N = 3) was 1 (33.3) n (%), the “Pharyngitis, Any grade” value (160 mg QD N = 3) was 1 (33.3) n (%) and the “Pharyngitis, Grade ≥3” value (160 mg QD N = 3) was 0 n (%). For the same compound, the “Pyrexia, Any grade” value (160 mg QD N = 3) was 0 n (%), the “Pyrexia, Grade ≥3” value (160 mg QD N = 3) was 0 n (%) and the “Rash, Any grade” value (160 mg QD N = 3) was 1 (33.3) n (%). For the same compound, the “Rash, Grade ≥3” value (160 mg QD N = 3) was 0 n (%), the “Thrombocytopenia, Any grade” value (160 mg QD N = 3) was 0 n (%) and the “Thrombocytopenia, Grade ≥3” value (160 mg QD N = 3) was 0 n (%). The “Upper respiratory tract inflammation, Any grade” value (160 mg QD N = 3) was 1 (33.3) n (%), the “Upper respiratory tract inflammation, Grade ≥3” value (160 mg QD N = 3) was 0 n (%) and the “Vomiting, Any grade” value (160 mg QD N = 3) was 0 n (%). The “Vomiting, Grade ≥3” value (160 mg QD N = 3) was 0 n (%), the “All AEs, Any grade” value (300 mg BID N = 7) was 7 (100.0) n (%) and the “All AEs, Grade ≥3” value (300 mg BID N = 7) was 3 (42.9) n (%). For the same compound, the “Anemia, Any grade” value (300 mg BID N = 7) was 1 (14.3) n (%), the “Anemia, Grade ≥3” value (300 mg BID N = 7) was 1 (14.3) n (%) and the “Arthralgia, Any grade” value (300 mg BID N = 7) was 1 (14.3) n (%). The “Arthralgia, Grade ≥3” value (300 mg BID N = 7) was 0 n (%), the “Aspartate aminotransferase increased, Any grade” value (300 mg BID N = 7) was 1 (14.3) n (%) and the “Aspartate aminotransferase increased, Grade ≥3” value (300 mg BID N = 7) was 0 n (%). For the same compound, the “Constipation, Any grade” value (300 mg BID N = 7) was 1 (14.3) n (%), the “Constipation, Grade ≥3” value (300 mg BID N = 7) was 0 n (%) and the “Cystitis, Any grade” value (300 mg BID N = 7) was 1 (14.3) n (%). For the same compound, the “Cystitis, Grade ≥3” value (300 mg BID N = 7) was 0 n (%), the “Diarrhea, Any grade” value (300 mg BID N = 7) was 2 (28.6) n (%) and the “Diarrhea, Grade ≥3” value (300 mg BID N = 7) was 0 n (%). For the same compound, the “Dysgeusia, Any grade” value (300 mg BID N = 7) was 1 (14.3) n (%), the “Dysgeusia, Grade ≥3” value (300 mg BID N = 7) was 0 n (%) and the “Gamma‐glutamyltransferase increased, Any grade” value (300 mg BID N = 7) was 1 (14.3) n (%). For the same compound, the “Gamma‐glutamyltransferase increased, Grade ≥3” value (300 mg BID N = 7) was 0 n (%), the “Headache, Any grade” value (300 mg BID N = 7) was 1 (14.3) n (%) and the “Headache, Grade ≥3” value (300 mg BID N = 7) was 0 n (%). The “Hypokalemia, Any grade” value (300 mg BID N = 7) was 0 n (%), the “Hypokalemia, Grade ≥3” value (300 mg BID N = 7) was 0 n (%) and the “Hypophosphatemia, Any grade” value (300 mg BID N = 7) was 0 n (%). For the same compound, the “Hypophosphatemia, Grade ≥3” value (300 mg BID N = 7) was 0 n (%), the “Insomnia, Any grade” value (300 mg BID N = 7) was 3 (42.9) n (%) and the “Insomnia, Grade ≥3” value (300 mg BID N = 7) was 0 n (%). The “Leukopenia, Any grade” value (300 mg BID N = 7) was 0 n (%), the “Leukopenia, Grade ≥3” value (300 mg BID N = 7) was 0 n (%) and the “Lymphopenia, Any grade” value (300 mg BID N = 7) was 0 n (%). For the same compound, the “Lymphopenia, Grade ≥3” value (300 mg BID N = 7) was 0 n (%), the “Malaise, Any grade” value (300 mg BID N = 7) was 0 n (%) and the “Malaise, Grade ≥3” value (300 mg BID N = 7) was 0 n (%). For the same compound, the “Myalgia, Any grade” value (300 mg BID N = 7) was 0 n (%), the “Myalgia, Grade ≥3” value (300 mg BID N = 7) was 0 n (%) and the “Nasopharyngitis, Any grade” value (300 mg BID N = 7) was 1 (14.3) n (%). The “Nasopharyngitis, Grade ≥3” value (300 mg BID N = 7) was 0 n (%), the “Nausea, Any grade” value (300 mg BID N = 7) was 2 (28.6) n (%) and the “Nausea, Grade ≥3” value (300 mg BID N = 7) was 0 n (%). The “Neutropenia, Any grade” value (300 mg BID N = 7) was 0 n (%), the “Neutropenia, Grade ≥3” value (300 mg BID N = 7) was 0 n (%) and the “Pharyngitis, Any grade” value (300 mg BID N = 7) was 1 (14.3) n (%). The “Pharyngitis, Grade ≥3” value (300 mg BID N = 7) was 0 n (%), the “Pyrexia, Any grade” value (300 mg BID N = 7) was 2 (28.6) n (%) and the “Pyrexia, Grade ≥3” value (300 mg BID N = 7) was 0 n (%). For the same compound, the “Rash, Any grade” value (300 mg BID N = 7) was 1 (14.3) n (%), the “Rash, Grade ≥3” value (300 mg BID N = 7) was 0 n (%) and the “Thrombocytopenia, Any grade” value (300 mg BID N = 7) was 0 n (%). For the same compound, the “Thrombocytopenia, Grade ≥3” value (300 mg BID N = 7) was 0 n (%), the “Upper respiratory tract inflammation, Any grade” value (300 mg BID N = 7) was 0 n (%) and the “Upper respiratory tract inflammation, Grade ≥3” value (300 mg BID N = 7) was 0 n (%). The “Vomiting, Any grade” value (300 mg BID N = 7) was 2 (28.6) n (%), the “Vomiting, Grade ≥3” value (300 mg BID N = 7) was 0 n (%) and the “All AEs, Any grade” value (320 mg QD N = 3) was 3 (100.0) n (%). For the same compound, the “All AEs, Grade ≥3” value (320 mg QD N = 3) was 2 (66.7) n (%), the “Anemia, Any grade” value (320 mg QD N = 3) was 0 n (%) and the “Anemia, Grade ≥3” value (320 mg QD N = 3) was 0 n (%). The “Arthralgia, Any grade” value (320 mg QD N = 3) was 1 (33.3) n (%), the “Arthralgia, Grade ≥3” value (320 mg QD N = 3) was 0 n (%) and the “Aspartate aminotransferase increased, Any grade” value (320 mg QD N = 3) was 0 n (%). For the same compound, the “Aspartate aminotransferase increased, Grade ≥3” value (320 mg QD N = 3) was 0 n (%), the “Constipation, Any grade” value (320 mg QD N = 3) was 1 (33.3) n (%) and the “Constipation, Grade ≥3” value (320 mg QD N = 3) was 0 n (%). The “Cystitis, Any grade” value (320 mg QD N = 3) was 1 (33.3) n (%), the “Cystitis, Grade ≥3” value (320 mg QD N = 3) was 0 n (%) and the “Diarrhea, Any grade” value (320 mg QD N = 3) was 1 (33.3) n (%). For the same compound, the “Diarrhea, Grade ≥3” value (320 mg QD N = 3) was 0 n (%), the “Dysgeusia, Any grade” value (320 mg QD N = 3) was 0 n (%) and the “Dysgeusia, Grade ≥3” value (320 mg QD N = 3) was 0 n (%). For the same compound, the “Gamma‐glutamyltransferase increased, Any grade” value (320 mg QD N = 3) was 1 (33.3) n (%), the “Gamma‐glutamyltransferase increased, Grade ≥3” value (320 mg QD N = 3) was 0 n (%) and the “Headache, Any grade” value (320 mg QD N = 3) was 0 n (%). For the same compound, the “Headache, Grade ≥3” value (320 mg QD N = 3) was 0 n (%), the “Hypokalemia, Any grade” value (320 mg QD N = 3) was 0 n (%) and the “Hypokalemia, Grade ≥3” value (320 mg QD N = 3) was 0 n (%). For the same compound, the “Hypophosphatemia, Any grade” value (320 mg QD N = 3) was 0 n (%), the “Hypophosphatemia, Grade ≥3” value (320 mg QD N = 3) was 0 n (%) and the “Insomnia, Any grade” value (320 mg QD N = 3) was 0 n (%). For the same compound, the “Insomnia, Grade ≥3” value (320 mg QD N = 3) was 0 n (%), the “Leukopenia, Any grade” value (320 mg QD N = 3) was 2 (66.7) n (%) and the “Leukopenia, Grade ≥3” value (320 mg QD N = 3) was 2 (66.7) n (%). For the same compound, the “Lymphopenia, Any grade” value (320 mg QD N = 3) was 1 (33.3) n (%), the “Lymphopenia, Grade ≥3” value (320 mg QD N = 3) was 1 (33.3) n (%) and the “Malaise, Any grade” value (320 mg QD N = 3) was 0 n (%). The “Malaise, Grade ≥3” value (320 mg QD N = 3) was 0 n (%).
